Measurements pooled from the literature.
Compare with care: the assays were run in different laboratories.
Matrix: plasma

For `CC(C)(O)c1ccccc1-c1ccc2[nH]c(/C=C/c3ccc(C(F)(F)F)cc3)nc2c1`, the AUC(0-t) was 83 ng·h/mL (male human; oral, 1 mg, single dose, fasted).
`OC[C@H]1O[C@@H](c2ccc(Cl)c(Cc3ccc(O[C@H]4CCOC4)cc3)c2)[C@H](O)[C@@H](O)[C@@H]1O` has an AUC(0-t) of 4.31 µM·h (human; oral, 25 mg, single dose).
The AUC(0-t) of `C[C@@]1(c2cc(NC(=O)c3ccc(C#N)cn3)ccc2F)C=CSC(N)=N1` is reported as 8800 ng·h/mL (human; oral, 90 mg, single dose).
`CO[C@H]1CC[C@H](N2C(=O)CNc3ncc(-c4ccc(C(C)(C)O)nc4)nc32)CC1` has an AUC(0-t) of 1500 ng·h/mL (human; oral, 45 mg, patients).
With `COc1cc(N2CCC(N3CCN(C)CC3)CC2)ccc1Nc1ncnc(Nc2ccccc2S(=O)(=O)C(C)C)n1` the AUC(0-t) was 3810 ng·h/mL (human; oral, 75 mg, multiple doses, patients).
The AUC(0-t) of `COCCOc1cnc2ccn([C@H](C)c3nnc4c(F)cc(-c5cnn(C)c5)cn34)c(=O)c2c1` is reported as 17300 ng·h/mL (human; oral, 100 mg, multiple doses, once daily, patients).
`Cc1nc(NC(=O)N2CCC[C@H]2C(N)=O)sc1-c1ccnc(C(C)(C)C(F)(F)F)c1` gave an AUC(0-t) of 15500 ng·h/mL (human; oral, 180 mg, patients).
The AUC(0-t) of `CO[C@@H]1[C@H](OC(=O)N2CC(CCN3CCOCC3)C2)CC[C@]2(CO2)[C@H]1[C@@]1(C)O[C@@H]1CC=C(C)C` is reported as 10.4 ng·h/mL (human; subcutaneous, 3.6 mg, single dose, healthy volunteers).
For `COc1ccc([C@@H]2CN(C(=O)[C@@H](O)CO)C[C@@]2(C)[C@@H](C)O)cc1OC1CN(c2ccc(C)cn2)C1`, the AUC(0-t) was 5620 ng·h/mL (human; oral, 30 mg, single dose, healthy volunteers).
For `CC(C)n1cc(C#N)c2cc(-n3cc(C(=O)O)cn3)ccc21`, the AUC(0-t) was 19400 ng·h/mL (human; oral, 100 mg, single dose, fasted, healthy volunteers).
For `C[C@@H](Nc1cc(F)cc(F)c1)c1cc(C(=O)N(C)C)cc2c(=O)cc(N3CCOCC3)oc12`, the AUC(0-t) was 1240 ng·h/mL (human; oral, 60 mg, single dose, patients).
With `FC(F)(F)c1ccc(CNc2ccc(Cc3c[nH]c4ncc(Cl)cc34)cn2)cn1` the AUC(0-t) was 13300 ng·h/mL (human; oral, 600 mg, multiple doses, patients).
